Source: PubChem
FAS TE block – blocks the thioesterase domain of human fatty acid synthase | recombinant FAS-TE, OMFH fluorogenic substrate, fluorescence endpoint | inhibition, % at 15 µM | 360,000 compounds, 0.67% hits | AID 602261;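 active means compounds whose normalised, plate-corrected inhibition of enzyme fluorescence in the single-dose primary screen is 50% or more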;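 further: 0% = DMSO with enzyme and 100% = substrate without enzyme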
Scp1 inh – Scp-1 (human) phosphatase inhibition; inhibition, % at 20 µM; Q9GZU7; 340,000 compounds, 0.88% hits; Recombinant Scp1, phosphopeptide, malachite green phosphate absorbance;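 active means inhibition above about 50% at 20 µM, limit read from the data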;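 further: plate controls were DMSO wells with enzyme for no effect and wells lacking enzyme for full effect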
Target sequence (Q9GZU7 76-261 limits assumed): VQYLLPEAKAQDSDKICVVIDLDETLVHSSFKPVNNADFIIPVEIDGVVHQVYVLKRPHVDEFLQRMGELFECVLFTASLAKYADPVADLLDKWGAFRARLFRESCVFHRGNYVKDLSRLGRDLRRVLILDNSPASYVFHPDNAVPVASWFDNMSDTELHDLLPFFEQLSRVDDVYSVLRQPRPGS
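Test system: SCP-1 phosphatase catalytic domain, residues 76-261; measured by: colorimetric phosphate reagent with accelerator and stabiliser, absorbance at 630 nm; timing: enzyme reaction 45 min at room temperature, colour 5 min, stabilisation 30 min; also added: Phosphorylated 17-residue peptide substrate; compound dosing: one concentration, 20 µM, with 1.0% DMSO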
STEP block – inhibitors of human striatal-enriched phosphatase STEP; 360,000 compounds, 0.25% hits; P54829; inhibition, % at 20 µM; AID 588621; recombinant STEP, OMFP fluorogenic substrate, fluorescence;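 active means inhibition at 20 µM, scaled per plate between control wells, above about 37%, limit read from the data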;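 further: 0% = DMSO with enzyme and substrate and 100% = substrate only without enzyme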
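medium = Bis-Tris buffer pH 6.0, 2.5 mM DTT, 0.005% Tween 20 | test system = STEP (striatal-enriched tyrosine phosphatase) enzyme, cell-free | measure = normalized % inhibition | compound dosing = 20 µM, 1% DMSO | also added = 25 µM OMFP | schedule = reaction 20 min, ambient temperature | measured by = fluorescence read at 480 nm ex / 540 nm em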
LMPTP inh – blocks human LMPTP phosphatase; P24666; recombinant LMPTP-A, OMFP fluorogenic substrate, fluorescence intensity; inhibition, % at 20 µM; 360,000 compounds, 0.22% hits; AID 651560;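 active means compounds that cut the enzyme signal by at least half of the control window in the single-dose screen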;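 further: plate controls were DMSO wells with enzyme plus substrate for no effect and substrate without enzyme for full effect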
Target sequence (P24666 whole entry, looked up): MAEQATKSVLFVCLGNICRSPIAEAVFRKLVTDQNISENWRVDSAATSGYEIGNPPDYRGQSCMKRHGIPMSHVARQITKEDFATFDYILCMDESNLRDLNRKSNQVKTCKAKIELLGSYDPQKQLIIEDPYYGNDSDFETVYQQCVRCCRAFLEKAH
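Assay system: LMPTP-A phosphatase enzyme | Input: 0.625 nM enzyme | Also added: Fluorogenic phosphatase substrate OMFP at 400 µM final | Compound dosing: One test concentration per compound, 20 µM, with 3% DMSO overall | Schedule: 50 min enzyme reaction at room temperature, protected from light | Signal: Fluorescence intensity | Benchmarks: no-enzyme and uninhibited controls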
SUMO1-SIM PPI – alters human SUMO1 binding to SIM partners. P63165. SUMO1 binding to a labelled peptide, TR-FRET, 1 h. inhibition, % at 20 µM. 360,000 compounds, 0.33% hits. AID 602429; in the data active means inhibition above about 37%
Target sequence (P63165 whole entry, looked up): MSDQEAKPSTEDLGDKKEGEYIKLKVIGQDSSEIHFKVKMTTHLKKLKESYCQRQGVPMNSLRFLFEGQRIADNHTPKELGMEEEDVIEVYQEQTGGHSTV
Starred values were filed as active, the others as inactive. Only some compounds are listed: those with a hit (about 1.9% of all), similar ones and a draw of the others.

How did COc1ccc(NS(=O)(=O)c2cc(NC(=O)CCc3ccccc3)ccc2N2CCOCC2)cc1 do in these assays?
FAS TE block: 22; Scp1 inh: -9; STEP block: -1; LMPTP inh: 2; SUMO1-SIM PPI: 10

How did Cc1ccc([C@H]2C[C@H](n3cc(C4CC4)nn3)[C@@H](O)CN2C(=O)C2CCCCC2)cc1 do in these assays?
FAS TE block: -3; STEP block: -1; LMPTP inh: -1; SUMO1-SIM PPI: 0

How did CCOC(=O)C1=C(COc2ccccc2)NC(=O)NC1c1ccc(Cl)cc1 (configuration not stated) do in these assays?
FAS TE block: 11; Scp1 inh: 50; STEP block: -3; LMPTP inh: -1; SUMO1-SIM PPI: 69*

What do the screens show for `O=C(Nc1ccc(-n2nncc2-c2ccco2)cc1)c1cc2ccccc2oc1=O`?
FAS TE block: 9; Scp1 inh: 35; STEP block: 45*; LMPTP inh: 20; SUMO1-SIM PPI: 57*

What do the screens show for `CCCCNC(=O)C1C(c2ccc(C(F)(F)F)cc2)=Nc2ccccc2N1C(=O)c1cccc2ccccc12` (configuration not stated)?
LMPTP inh: -2; SUMO1-SIM PPI: -5

How did Cc1cccc(-n2nc3c(c2NC(=O)c2ccco2)CS(=O)(=O)C3)c1C do in these assays?
FAS TE block: -2; Scp1 inh: -9; STEP block: -5; LMPTP inh: 1; SUMO1-SIM PPI: 4

Results for COC(=O)C[C@H]1C=C[C@@H](NC(=O)C2CC2)[C@@H](CO)O1 ?
LMPTP inh: 0; SUMO1-SIM PPI: 2

What do the screens show for `CCN(CC)CCOC(=O)c1ccc(N/C=C(/C#N)c2nc(-c3cc4ccccc4oc3=O)cs2)cc1`?
FAS TE block: -5; Scp1 inh: -5; STEP block: 52*; LMPTP inh: 30; SUMO1-SIM PPI: -63

Results for CCCCn1nnnc1C(c1cc2ccccc2o1)N1CCN(c2cc(C)nc3ccccc23)CC1 (configuration not stated) ?
FAS TE block: 23; LMPTP inh: 78*; SUMO1-SIM PPI: 2

How did COc1cccc(CNc2ccc(S(=O)(=O)Nc3nccs3)cc2)c1O do in these assays?
FAS TE block: -6; Scp1 inh: -5; STEP block: 2; LMPTP inh: 0; SUMO1-SIM PPI: 38*

What do the screens show for `Cc1ncc(CO)c(/C=N/NC(=S)Nc2cccc(Cl)c2)c1O`?
FAS TE block: -5; Scp1 inh: -5; STEP block: 64*; LMPTP inh: 5; SUMO1-SIM PPI: 21

What do the screens show for `CC1(C)C[C@H]2C3=CCC4[C@@]5(C)CC[C@H](O)[C@](C)(CO)C5CC[C@@]4(C)[C@]3(C)C[C@H]3O[C@@H]1[C@H](O)[C@]32CO` (some centres not stated)?
FAS TE block: 0; Scp1 inh: -4; STEP block: -3; LMPTP inh: -1; SUMO1-SIM PPI: 47*

What do the screens show for `Cc1ccc(-n2c(N)c(C(=O)N3CCN(C)CC3)sc2=S)cc1`?
FAS TE block: -6; Scp1 inh: -8; STEP block: 96*; LMPTP inh: -1; SUMO1-SIM PPI: -15

How did COc1ccc2ncccc2c1Cc1c(OC)ccc2ncccc12 do in these assays?
FAS TE block: -3; Scp1 inh: -5; STEP block: 1; LMPTP inh: 56*; SUMO1-SIM PPI: -13

Results for O=C(NC1CCCCC1)C(c1ccc(C(F)(F)F)cc1)n1c(=O)c(-c2ccccc2)nc2ccccc21 (configuration not stated) ?
LMPTP inh: -1; SUMO1-SIM PPI: 2

Results for Cc1ccc(OCC(=O)Nc2ccc([N+](=O)[O-])cc2)cc1 ?
FAS TE block: -5; Scp1 inh: -8; STEP block: -1; LMPTP inh: -1; SUMO1-SIM PPI: -3

How did CCOC(=O)[C@]12CCC=C1N(Cc1ccccc1)C(=O)[C@H](CC(=O)NCCC(C)C)C2 do in these assays?
FAS TE block: 1; LMPTP inh: -1; SUMO1-SIM PPI: 4

Results for CC(C)CCOc1ncnc2c1sc1nc3c(cc12)CSC(C)(C)C3 ?
FAS TE block: -8; Scp1 inh: -4; STEP block: -1; LMPTP inh: 0; SUMO1-SIM PPI: 44*
